Measured values taken from ChEMBL document CHEMBL2311403, “Design and synthesis of potent inhibitor of apoptosis (IAP) proteins antagonists bearing an octahydropyrrolo[1,2-a]pyrazine scaffold as a novel proline mimetic” (J Med Chem, 2013).

What was measured:
[1] = Oral bioavailability in BALB/cAJcl mouse at 10 mg/kg by LC/MS/MS analysis; assay type: ADME, organism-based; settings: in vivo
In short: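 Female BALB/cAJcl mice, seven weeks old, were dosed orally at 10 mg/kg and intravenously at 1 mg/mL/kg. Plasma compound concentrations were measured by LC/MS/MS.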

[2] = Clearance in mouse liver microsomes at 1 umol/l after 20 mins by LC/MS/MS analysis
[3] = Lipophilicity, log D of the compound at pH 7.4; settings: buffer
[4] = Clearance in human liver microsomes at 1 umol/l after 20 mins by LC/MS/MS analysis
MDA-MB-231 [5] = assay: Growth inhibition of human MDA-MB-231 cells assessed as cell viability after 3 days by CellTitre-Glo Luminescent assay; assay type: functional; settings: MDA-MB-231, 72 h
[6] = Permeability of the compound by PAMPA; assay type: ADME; settings: read-out: permeability
Mus musculus = assay: Toxicity in athymic nude BALB/cAJcl mouse xenografted with human MDA-MB-231 cells expressing luciferase gene at 30 mg/kg, po bid measured on day 14; assay type: organism-based; design: dose 30 mg/kg, route oral; settings: in vivo
MDA-MB-231 [7] = assay: Antitumor activity against human MDA-MB-231 cells expressing luciferase gene xenografted in athymic nude BALB/cAJcl mouse assessed as tumor growth inhibition at 100 mg/kg, po bid measured on day 14 relative to control; assay type: functional
MDA-MB-231 [8] = assay: Antitumor activity against human MDA-MB-231 cells expressing luciferase gene xenografted in athymic nude BALB/cAJcl mouse assessed as tumor growth inhibition at 30 mg/kg, po bid measured on day 14 relative to control; assay type: functional
MDA-MB-231 [9] = assay: Antitumor activity against human MDA-MB-231 cells expressing luciferase gene xenografted in po dosed athymic nude BALB/cAJcl mouse assessed as tumor regression administered bid measured on day 14; assay type: functional, organism-based

SMILES | bioavailability [1] | microsomal CLint at 20 min, 1 µM [2] | logD [3] | microsomal CLint at 20 min, 1 µM [4] | GI50 (MDA-MB-231 [5]) | Papp [6] | Activity (Mus musculus) | T/C (MDA-MB-231 [7]) | T/C (MDA-MB-231 [8]) | Activity (MDA-MB-231 [9])
CN[C@@H](C)C(=O)N[C@H](C(=O)N1C[C@H]2CCCN2C[C@H]1C(=O)N[C@@H]1CCOc2ccccc21)C1CCOCC1 | 12% | 21 µL/min/mg | 1.75 | 15 µL/min/mg | 20 nM | – | – | – | – | –
CN[C@@H](C)C(=O)N[C@H](C(=O)N1C[C@H]2CC(F)(F)CN2C[C@H]1C(=O)N[C@@H]1CCOc2ccccc21)C1CCC(F)(F)CC1 | 21% | 147 µL/min/mg | 2.56 | 170 µL/min/mg | 8 nM | – | – | – | – | –
CN[C@@H](C)C(=O)N[C@H](C(=O)N1C[C@H]2CCCN2C[C@H]1C(=O)N[C@@H]1CCOc2ccccc21)C1CCC(F)(F)CC1 | 53% | 66 µL/min/mg | 2.43 | 82 µL/min/mg | 13 nM | 0.3 ×10⁻⁶ cm/s | – | – | – | –
CN[C@@H](C)C(=O)N[C@H](C(=O)N1C[C@H]2CCCN2C[C@H]1C(=O)N[C@H](C)c1ccccc1)C1CCCCC1 | 63% | 115 µL/min/mg | – | 82 µL/min/mg | 20 nM | – | – | – | – | –
CCO[C@@H]1C[C@@H]2CN(C(=O)[C@@H](NC(=O)[C@H](C)NC)C3CCC(F)(F)CC3)[C@H](C(=O)N[C@@H]3CCOc4ccccc43)CN2C1 | 50% | 40 µL/min/mg | 2.6 | 52 µL/min/mg | 1.8 nM | 4.4 ×10⁻⁶ cm/s | Non-toxic | -62% | -53% | Dose-dependent effect
CN[C@@H](C)C(=O)N[C@H](C(=O)N1C[C@@H]2CCCN2C[C@H]1C(=O)N[C@@H]1CCOc2ccccc21)C1CCC(F)(F)CC1 | 13% | 2 µL/min/mg | 1.94 | 38 µL/min/mg | 15 nM | – | – | – | – | –
CN[C@@H](C)C(=O)N[C@H](C(=O)N1C[C@H]2CCCN2C[C@H]1C(=O)N[C@H]1CCCc2ccccc21)C1CCCCC1 | – | 239 µL/min/mg | – | 236 µL/min/mg | – | – | – | – | – | –
CN[C@@H](C)C(=O)N[C@H](C(=O)N1C[C@H]2CCCN2C[C@H]1C(=O)N[C@@H]1CCOc2ccccc21)C1CCCCC1 | 41% | 116 µL/min/mg | 2.91 | 128 µL/min/mg | 5.7 nM | – | – | – | – | –

Continued, in another order:

bioavailability [1] | microsomal CLint at 20 min, 1 µM [2] | logD [3] | microsomal CLint at 20 min, 1 µM [4] | GI50 (MDA-MB-231 [5]) | Papp [6] | SMILES | Activity (Mus musculus) | T/C (MDA-MB-231 [7]) | T/C (MDA-MB-231 [8]) | Activity (MDA-MB-231 [9])
– | – | 1.6 | 4 µL/min/mg | 11 nM | – | CN[C@@H](C)C(=O)N[C@H](C(=O)N1C[C@H]2C[C@@H](O)CN2C[C@H]1C(=O)N[C@@H]1CCOc2ccccc21)C1CCC(F)(F)CC1 | – | – | – | –
30% | 161 µL/min/mg | – | 154 µL/min/mg | 21 nM | – | CN[C@@H](C)C(=O)N[C@H](C(=O)N1C[C@H]2CCCN2C[C@H]1C(=O)N[C@@H]1CCC(=O)c2ccccc21)C1CCCCC1 | – | – | – | –
26% | 208 µL/min/mg | – | 130 µL/min/mg | 18 nM | – | CN[C@@H](C)C(=O)N[C@H](C(=O)N1C[C@H]2CCCN2C[C@H]1C(=O)N[C@@H]1CCC(F)(F)c2ccccc21)C1CCCCC1 | – | – | – | –
6% | 232 µL/min/mg | – | 218 µL/min/mg | 6.2 nM | – | CN[C@@H](C)C(=O)N[C@H](C(=O)N1C[C@H]2CCCN2C[C@H]1C(=O)N[C@@H]1CCCc2ccccc21)C1CCCCC1.Cl.Cl | – | – | – | –
33% | 129 µL/min/mg | 2.17 | 90 µL/min/mg | 11 nM | – | CN[C@@H](C)C(=O)N[C@H](C(=O)N1C[C@H]2CCCN2C[C@H]1C(=O)N[C@@H]1CCOc2ccccc21)c1ccccc1 | – | – | – | –
